The subject of series [1] is Rattus norvegicus. Nature of the series: Hypocholesterolemic activity in Sprague-Dawley rat assessed as serum cholesterol level at 10 mg/kg/day, po administered via intubation measured on day 10 by Liebermann-Burchard reaction (reference value: 100%). The class given is functional.
In series [2] the test system is Rattus norvegicus. In words: Hypocholesterolemic activity in Sprague-Dawley rat assessed as serum cholesterol level at 10 mg/kg/day, po administered via intubation measured on day 4 by Liebermann-Burchard reaction (reference value: 100%). The class given is functional.
Series [3] has as its system Rattus norvegicus. Nature of the series: Hypocholesterolemic activity in Sprague-Dawley rat assessed as serum cholesterol level at 10 mg/kg/day, po administered via intubation measured on day 16 by Liebermann-Burchard reaction (reference value: 100%). The class given is functional.
Series [4] can be described thus: Solubility of the compound in 1% CMC. The class given is physicochemical.
The nature of series [5]: Toxicity in ip dosed CF1 mouse assessed as animal death. As to conditions: in vivo. The class given is organism-based. Summed up:
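Male CF1 mice given active propanones ip over 10 mg to 6 g/kg where solubility allowed; deaths recorded to estimate LD50.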

In series [6] the test system is Rattus norvegicus. In words: Effect on epididymis and vas deferens weight in rat at 10 mg/kg/day administered for 16 days measured 24 hrs after last drug dosage relative to total body weight (reference value: 0.24 +/- 0.07%). The class given is ADME, organism-based. As to conditions: in vivo.
For series [7], the system named is Rattus norvegicus. In words: Effect on vesicular gland weight in rat at 10 mg/kg/day administered for 16 days measured 24 hrs after last drug dosage relative to total body weight (reference value: 0.11 +/- 0.04%). The class given is ADME, organism-based. The conditions noted are these: in vivo.
In series [8] the test system is Rattus norvegicus. In words: Effect on kidney weight in rat at 10 mg/kg/day administered for 16 days measured 24 hrs after last drug dosage relative to total body weight (reference value: 0.96 +/- 0.08%). The class given is ADME, organism-based. As to conditions: in vivo.
The subject of series [9] is Rattus norvegicus. In words: Uterotrophic activity in ovariectomized Sprague-Dawley rat assessed as uterine weight administered for 3 days (reference value: 100 +/- 27%). As to conditions: in vivo, 72 h. The class given is organism-based, Uterus.
Series [10] deals with Rattus norvegicus. In words: Effect on liver weight in rat at 10 mg/kg/day administered for 16 days measured 24 hrs after last drug dosage relative to total body weight (reference value: 4.54 +/- 0.29%). The class given is ADME, organism-based. The conditions noted are these: in vivo.
Series [11] deals with Rattus norvegicus. Nature of the series: Effect on testes weight in rat at 10 mg/kg/day administered for 16 days measured 24 hrs after last drug dosage relative to total body weight (reference value: 1.10 +/- 0.17%). The class given is ADME, organism-based, Testis. As to conditions: in vivo.
Series [12] has as its system Rattus norvegicus. In words: Effect on heart weight in rat at 10 mg/kg/day administered for 16 days measured 24 hrs after last drug dosage relative to total body weight (reference value: 0.43 +/- 0.10%). The class given is ADME, organism-based. The conditions noted are these: in vivo.
Series [13] deals with Mus musculus. In words: Antifertility activity in CF1 mouse assessed as proportion of reabsorption litter at 50 mg/kg/day, ip (reference value: 100 +/- 25%). The class given is ADME, organism-based. On the set-up: route intraperitoneal. The conditions noted are these: in vivo.
Series [14] concerns Mus musculus. Nature of the series: Antifertility activity in CF1 mouse assessed as proportion of pregnant animals at 50 mg/kg/day, ip (reference value: 100%). The class given is ADME, organism-based. On the set-up: route intraperitoneal. As to conditions: in vivo.
Series [15] concerns Mus musculus. In words: Antifertility activity in CF1 mouse assessed as proportion of fetus per litter at 50 mg/kg/day, ip (reference value: 100 +/- 25%). The class given is ADME, organism-based. More on the design: route intraperitoneal. As to conditions: in vivo.

`O=C(COc1ccccc1)COc1ccccc1`: the Activity is given as 87% in series [1], 104% in series [2] and 90% in [3].

With `COc1ccccc1OCC(=O)COc1ccccc1OC`, the values for the Activity in [1], in [2] and in [3] were 83%, 102% and 79%, respectively.

Consider `O=C(COc1ccc(I)cc1)COc1ccc(I)cc1`, for which the Activity in series [1] is on record as 103%; in series [2], 100%; in [3] it was 93%.

On to `O=C(COCc1ccc(Cl)cc1)COCc1ccc(Cl)cc1`, for which the Activity is recorded as 88% in series [1], 106% in series [2] and 92% in [3].

`CC(=O)C(O)(Cc1ccccc1)Cc1ccccc1`: the Activity came to 77% in series [1], 88% in series [2] and 84% in series [3].

As for `Cc1ccc(OCC(=O)C(O)(Cc2ccccc2)Cc2ccccc2)cc1`, the Activity in series [1] came to 72%; in series [2], 80%; in series [3] it was 70%.

For `Cc1ccc(CCC(=O)CCc2ccc(C)cc2)cc1`, the values for the Activity in series [1], in series [2] and in series [3] were 86%, 91% and 96%, respectively.

`O=C(CS(=O)(=O)c1ccc(Cl)cc1)CS(=O)(=O)c1ccc(Cl)cc1`: the figures for the Activity in series [1], in series [2] and in series [3] were 86%, 82% and 91%, respectively.

On to `CCCCCCCCCCCCCCCCOCC(=O)COCCCCCCCCCCCCCCCC`, for which the Activity came to 89% in series [1], 88% in series [2] and 91% in series [3].

In the case of `CCC(=O)c1ccc(OCC(=O)CCl)cc1`, the Activity in series [1] was found to be 89%; in [2], 79%; in series [3] it was 90%.

By LD50 is commonly meant the dose at which mortality reaches 50%. Regarding `Cc1cc(OCC(=O)COc2cc(C)c(Cl)c(C)c2)cc(C)c1Cl`, the Activity in series [1] was determined as 70%; in series [6], 0.27%; in [7], 0.1%; in [8] it was 1.02%; in [2], 78%; in series [9] it was 83%. Besides, the Activity is recorded as 4.66% in [10], 0.91% in [11] and 61% in [3]. The solubility entry in series [4] was “Insoluble”. In addition, the LD50 in [5] was greater than 6000 mg/kg.

On to `O=C(COc1ccc(F)cc1)COc1ccc(F)cc1`, for which the Activity in [1] is reported as 87%; in series [2], 88%; in series [3] it was 82%.

On to `O=C(COc1ccc(Br)cc1)COc1ccc(Br)cc1`, for which the Activity is listed as 85% in series [1], 74% in [2] and 85% in [3].

`Cc1ccc(OCC(=O)COc2ccc(Cl)cc2)cc1`: the Activity in series [1] was 84%; in [2], 108%; in [3], 75%.

With `COc1ccc(OCC(=O)COc2ccc(Cl)cc2)cc1`, the Activity was 88% in series [1], 102% in [2] and 84% in series [3].

Turning to `Cc1cccc(OCC(=O)COc2cccc(C)c2)c1`, the Activity is given as 119% in series [1], 115% in series [2] and 97% in [3].

As to `CCc1ccc(OCC(=O)COc2ccc(CC)cc2)cc1`, the Activity in series [1] turned out to be 60%; in series [6], 0.27%; in series [7], 0.15%; in [8] it was 0.87%; in [2], 70%; in series [9], 62%. Also, the results for the Activity in [10], in [11] and in series [3] were 4.28%, 1.14% and 64%, respectively. Further, in series [4], the solubility result is recorded as “Insoluble”. For the same molecule, the LD50 in series [5] is greater than 3000 mg/kg.

Consider `COc1ccc(OCC(=O)COc2ccc(OC)cc2)cc1`, for which the Activity in [1] turned out to be 51%; in series [6], 0.22%; in [7] it was 0.11%; in series [8] it was 1.04%; in series [2], 76%; in [9] it was 70%. For the same molecule, the Activity is 4.73% in series [10], 0.54% in series [12], 1.22% in series [11] and 60% in series [3]. For the same molecule, the LD50 in [5] is 6000 mg/kg.

In the case of `CCOc1ccc(OCC(=O)COc2ccc(OCC)cc2)cc1`, the values for the Activity in series [1], in series [2] and in series [3] were 96%, 77% and 85%, respectively.

As to `CCCc1ccc(OCC(=O)COc2ccc(CCC)cc2)cc1`, the Activity in [1] is 88%; in [2], 94%; in [3], 78%.

For `CC(C)(C)c1ccc(OCC(=O)COc2ccc(C(C)(C)C)cc2)cc1`, the values for the Activity in series [1], in [2] and in series [3] were 95%, 87% and 83%, respectively.

In the case of `O=C(CSc1ccc(Cl)cc1)CSc1ccc(Cl)cc1`, the Activity turned out to be 73% in series [1]; 0.25% in [6]; 0.12% in series [7]; 0.94% in [8]; 70% in [2]; 86% in series [9]. The Activity in [10] is given as 4.53%; in [11] it was 1.13%; in series [3], 66%. Also, in series [4], the solubility entry is on record as “Insoluble”. For the same molecule, the LD50 in series [5] was greater than 3000 mg/kg.

As for `Cc1cc(Cl)c(OCC(=O)COc2cc(C)c(C)cc2Cl)cc1C`, the Activity in series [1] was found to be 65%; in [6] it was 0.27%; in [7], 0.16%; in series [8], 1.06%; in series [2] it was 79%; in series [9], 56%. Further, the Activity was determined as 4.8% in [10], 0.52% in [12], 1.24% in series [11] and 58% in [3]. Moreover, the solubility entry in series [4] is listed as “Insoluble”. For the same molecule, in series [5], the LD50 is greater than 2000 mg/kg.

Turning to `O=C(CSc1ccccc1)CSc1ccccc1`, the Activity in series [1] was determined as 101%; in [2] it was 96%; in [3], 79%.

Take `O=C(COc1cc(Cl)c(Cl)cc1Cl)COc1cc(Cl)c(Cl)cc1Cl`: the results for the Activity in series [1], in series [2] and in series [3] were 82%, 94% and 97%, respectively.

Consider `O=C(COc1cccc(Cl)c1)COc1cccc(Cl)c1`, for which the Activity is 91% in series [1], 97% in series [2] and 84% in series [3].

As for `O=C(COc1ccccc1Cl)COc1ccccc1Cl`, the Activity came out at 69% in series [1]; 0.27% in [6]; 0.23% in series [7]; 1.02% in series [8]; 69% in series [2]; 4.66% in series [10]. Moreover, the Activity in [11] was 1.21%; in series [3], 70%.

`Cc1ccccc1OCC(=O)COc1ccccc1C`: the Activity is given as 92% in series [1], 90% in series [2] and 90% in [3].

Take `CC(Cc1ccccc1)C(=O)C(C)Cc1ccccc1` (stereo not given): the Activity in series [13], in [14] and in series [15] was 0% throughout.

For the molecule `Cc1ccc(/C=C/C(=O)/C=C/c2ccc(C)cc2)cc1`, the Activity in series [1] was 83%; in [2], 94%; in series [3], 96%.

Consider `CCOC(=O)C(C)(C)Oc1ccc(Cl)cc1` [CLOFIBRATE], for which the Activity is on record as 98% in series [1], 111% in [2] and 106% in series [3].

On to `C#C[C@]1(O)CC[C@H]2[C@@H]3CCc4cc(O)ccc4[C@H]3CC[C@@]21C` [ETHINYL ESTRADIOL], for which the Activity in series [9] is 231%.
